Shown are actives, neighbours in structure and some others; about 5% of the full set was active somewhere.
Beta cell apopt – blocks beta cell apoptosis; protection from apoptosis, % (test concentration not listed); AID 435005; INS-1E cytokine-induced death, ATP luminescence, 48 h; percent of positive-control rescue, neutral wells zero; 300,000 tested, 0.8% active;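 active = Every replicate reaches about 75%, or at least half do and their mean reaches it too, limit read from the data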;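 also: 0% = cytokine-treated negative control wells and 100% = positive control rescue; higher means more ATP so stronger rescue from cytokine killing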
CSC inhib – cancer stem cell inhibition; cancer stem cell-like cells viability, luminescence; 300,000 tested, 1.1% active; inhibition, % at 7.5 µM; AID 2717; in the data active = inhibition above about 75%; tested in HMLE shEcad cells
Mdm2 MdmX PPI – inhibitors of human Mdm2/MdmX interaction | O15151+Q00987 | SaOS-2 split-luciferase Mdm2/MdmX complementation, luminescence | inhibition, % at 8 µM | 330,000 tested, 3% active | AID 485346;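 active = inhibition of at least 50% at 8 µM in the primary screen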
CHOP UPR activ – apoptotic UPR (CHOP) activation. CHO-CHOP luciferase reporter, luminescence; percent of tunicamycin response over DMSO baseline. activation, % at 10 µM. 330,000 tested, 0.34% active;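 active = at 10 µM dose, activation of 40% or more, normalized to positive control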;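 also: 100% = tunicamycin at 10 µg/mL and 0% = DMSO alone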
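Material: CHO-CHOP cells, stable luciferase reporter of PERK-eIF2a-CHOP signalling; quantity: 500 reporter cells seeded per well; buffer or medium: F12 medium containing 10% fetal bovine serum; compound: one dose, 10 µM in 0.5% DMSO; incubation: 6 h compound treatment, 37 °C; measured by: Steady-Glo luciferase luminescence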
T cruzi repl – blocks replication of Trypanosoma cruzi; T. cruzi beta-gal in NIH3T3, luminescence, 90 h; inhibition, % (concentration not given with the values); 300,000 tested, 1.4% active; AID 1885;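 active = mean inhibition across valid replicates above about 55%, limit read from the data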;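 also: signal also drops with host cell toxicity which is not excluded here; 0% = plate median of DMSO wells and 100% = zero luminescence signal; higher percent means less beta-gal luminescence so fewer parasites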
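System: mouse NIH/3T3 fibroblasts infected with β-gal-expressing T. cruzi Tulahuen C4 / Input: NIH/3T3 cells, 5,000 per well / Buffer or medium: Low-serum DMEM with 2% FBS / Probe or stimulus: 5000 reporter trypomastigotes per well / Schedule: ≥90 h infection period, 3 h prior cell attachment / Measured by: GalScreen luminescence, 60 min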
XBP1 UPR activ – adaptive UPR (XBP1) activation. AID 463104. CHO-XBP1 luciferase reporter, IRE1-XBP1 UPR activation, luminescence; percent of tunicamycin response, DMSO as zero. activation, % at 20 µM. 330,000 tested, 0.33% active;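 active = versus positive control, 20 µM dose yields 30% or more activation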;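 also: 100% = tunicamycin at 10 µg/mL and 0% = DMSO only wells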
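Material – CHO cell line with stable XBP1 luciferase reporter · Buffer or medium – F12 plus 10% FBS · Compound – single point, 20 µM final compound, 1% DMSO · Schedule – 16-18 h cell attachment at 37 °C, then 6 h compound exposure · Signal – Steady-Glo luminescence read · Benchmarks – high control tunicamycin 10 µg/mL final, low control DMSO vehicle only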
Mdm2-MdmX conf – confirmation of human Mdm2/MdmX interaction inhibitors | inhibition, % at 8 µM | Mdm2-MdmX binding, luminescent assay | shares compounds with Mdm2 MdmX PPI | AID 489028 | 10,000 tested, 55% active; in the data active = inhibition above about 40%
FLuc counter – inhibits full-length luciferase, flagging false Mdm2/MdmX hits; shares compounds with Mdm2 MdmX PPI; SaOS-2 full-length luciferase counterscreen, luminescence; inhibition, % at 8 µM; 6,200 tested, 77% active; AID 504607;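 active = mean inhibition at 8 µM reaching about 37%, which flags the compound as non-specific, limit read from the data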;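 also: p53-null SaOS-2 cells with luciferase driven by a doxycycline-inducible promoter; compound on cells about two nights before reading with doxycycline added after day one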
Numbers without * were called inactive; ? = inconclusive; nt = not tested or not shown; + = active, no number.

SMILES	Beta cell apopt	CSC inhib	Mdm2 MdmX PPI	CHOP UPR activ	T cruzi repl	XBP1 UPR activ	Mdm2-MdmX conf	FLuc counter
Cc1ccc(C)c(NC(=O)c2ccccc2NS(=O)(=O)c2cc([N+](=O)[O-])ccc2C)c1	112*	97*	89*	8	-35	8	94*	40*
CCC(C)C1=CC(=Nc2c(C)n(C)n(-c3ccccc3)c2=O)C=C(C(C)CC)C1=O (stereo not drawn)	-2	6	6	1	21	-3	nt	nt
COc1cccc(-c2nnc(SC(C(=O)c3c[nH]c4ccccc34)c3ccccc3)n2C)c1 (stereo not drawn)	-2	46	56*	-2	40	-1	36	nt
O=C(NNC(=O)C12CC3CC(CC(C3)C1)C2)c1ccccc1O	70	0	53*	2	nt	-1	17	nt
CC(=O)c1cccc(NC(=O)/C(=C/c2ccncc2)NC(=O)c2ccccc2)c1	-1	nt	1	2	-7	-5	nt	nt
COc1ccc(CNCc2cn(-c3cccc(F)c3)nc2-c2ccc(C)o2)cc1	0	-4	52*	2	42	2	13	nt
CCCCCC(=O)N/N=C(\C)c1ccccn1	37	16	61*	-1	-3	1	8	nt
CCOc1ccc(S(=O)(=O)NN=C(C)c2cccnc2)cc1	-3	-4	-34	-2	nt	1	nt	nt
COc1ccc(OC)c(CCNC(=O)c2ccc3c(c2)N(Cc2ccccc2)CCS3)c1	0	30	29	-3	30	-4	nt	nt
CN(Cc1ccccc1)C(=O)CCC1CCN(C(=O)CCC(F)(F)F)CC1	-3	3	-35	6	8	-2	nt	nt
O=C(NCc1ccccc1)c1ccc(CN(c2ccccn2)S(=O)(=O)c2ccccc2)cc1	4	6	3	-1	-7	-1	nt	nt
COc1ccc(CCNC(=O)c2ccc(Cl)c(S(=O)(=O)N3CCCC3)c2)cc1	nt	nt	-15	0	nt	-3	nt	nt
O=C(CCl)N(c1ccccc1)C1CCCCC1	107*	-16	94*	-1	65*	-8	100*	52*
CCC(=O)NC(c1cc(Cl)c2cccnc2c1O)C1CC1 (stereo not drawn)	103*	32	53*	2	nt	7	47*	18
COc1ccc(C)cc1NC(=O)C(Sc1nnc(-c2ccncc2)n1-c1ccc(Cl)cc1)c1ccccc1 (stereo not drawn)	9	18	10	6	?	1	nt	nt
O=c1/c(=C\c2ccc(O)cc2)sc2n1C(c1ccccc1)C(c1ccccc1)=NN=2 (stereo not drawn)	13	-2	79*	4	15	2	43*	51*
CCN(CC)CCN1C(=O)/C(=C\c2ccc(Cl)c([N+](=O)[O-])c2)SC1=Nc1ccc(OC)cc1	-1	?	100*	24	57*	4	98*	0
Cc1ccc(-c2nnn(CC(=O)O)n2)cc1	5	nt	4	-2	-5	1	nt	nt
CN(c1ccc(OCC(=O)Nc2ccccc2C(=O)O)cc1)S(=O)(=O)c1ccc(Cl)cc1	-1	49	90*	0	nt	-3	40*	39*
Cc1cc(C)cc(OCC(=O)Nc2cccc(-c3nnc(-c4ccco4)o3)c2)c1	-2	16	83*	-2	-9	-1	40*	99*
CCCCC(=O)NC(c1ccc(Cl)cc1Cl)c1ccc2cccnc2c1O (stereo not drawn)	85*	109*	77*	0	64*	-1	87*	51*
C#CCOCCOCCOCCNc1nc(N2CCN(C(=O)CCCCCCCCCCNC(=O)Cn3cc(CCCCCN)nn3)CC2)nc(N2CCN(C(=O)CCCCCCCCCCNC(=O)Cn3cc(C[C@@H](C)O)nn3)CC2)n1	10	-29	36	0	nt	1	nt	nt
COc1cc(OC)cc(C(=O)Oc2c(CN3CCOCC3)cc(Cl)c3cccnc23)c1	47	33	50*	15	49	23	45*	34
Cc1cc(C)cc(Nc2nc(-c3ccc(S(=O)(=O)N4CCCC4)cc3)cs2)c1	5	15	59*	1	13	1	58*	42*
O=C(CSc1nccn1-c1ncc(C(F)(F)F)cc1Cl)c1ccc(Cl)cc1	-1	nt	42	4	5	0	nt	nt
SMILES	Beta cell apopt	CSC inhib	Mdm2 MdmX PPI	CHOP UPR activ	T cruzi repl	XBP1 UPR activ	Mdm2-MdmX conf	FLuc counter
O=C(Nc1ccc(Cl)cc1Cl)c1ccc(Br)o1	-2	-4	-8	7	-6	-2	nt	nt
O=C(c1ccc(CS(=O)c2cccc(Cl)c2)o1)N1CCCCCC1 (stereo not drawn)	-15	-9	4	0	0	-4	nt	nt
CC1CN(C2CCN(C(=O)c3ccccc3)CC2)CC(C)O1 (stereo not drawn)	-5	9	11	-1	-4	-4	nt	nt
COc1ccc(-c2csc3nc(C)nc(N4CCC(C)CC4)c23)cc1OC	-7	12	66*	1	10	-3	38	84*
O=c1cc(O)c2sc(Nc3ccc(F)cc3)nc2[nH]1	nt	10	66*	-1	-17	0	48*	42*
CCCCS(=O)(=O)Nc1ccc(N2CCOCC2)c(S(=O)(=O)N2CCOCC2)c1	-3	-27	4	2	6	-3	nt	nt
COc1ccccc1NC(=O)NCC1CC1(Cl)Cl (stereo not drawn)	-2	13	-27	4	-13	-2	nt	nt
Cc1[nH]c(=S)[nH]c(=O)c1CCOc1ccccc1	-1	15	31	-1	2	0	nt	nt
CC(C)(C)OC(=O)[C@H](Cc1ccccc1)NC(=O)c1nc[nH]c1C(=O)N1CCN(C(=O)OC(C)(C)C)CC1	-3	18	74*	3	22	0	27	nt
Cc1c(C(=O)N2CCCCCC2)c(S(=O)(=O)NCc2ccccc2Cl)c(C)n1C	nt	-7	12	0	15	-2	nt	nt
CCc1ccc(NSc2ccccc2[N+](=O)[O-])cc1	11	70	50*	0	-1	2	42*	65*
COc1cc2c(c(OC)c1OC)-c1ccc(NC(=O)c3ccc(F)cc3)c(=O)cc1[C@@H](NC(C)=O)CC2	2	53	62*	-1	17	9	52*	78*
Cc1ccc(C(c2c(C)nn(-c3ccccc3)c2N)c2c(C)nn(-c3ccccc3)c2N)cc1	3	6	9	0	18	-1	nt	nt
CC(C)OC(=O)c1cc2c(ccn2C)n1CC(=O)N(Cc1ccccc1)c1ccccc1	8	24	86*	3	51	1	54*	65*
Cc1cc(C2CCCCC2)n(O)c(=O)c1	88*	105*	74*	-2	nt	-1	58*	32
O=C(N[C@@H](Cc1ccccc1)C(=O)CCl)OCc1ccccc1	-14	42	96*	158*	nt	-13	85*	20
COc1ncc(-c2ccc3c(c2)S(=O)(=O)c2cccc(C(=O)NCc4ccco4)c2C3=O)cn1	-2	-6	53*	5	nt	15	20	nt
Cc1ccccc1Cn1c(=O)n(-c2ccccc2)c(=O)c2ccc(C(=O)NCc3ccco3)cc21	2	-1	68*	1	-42	-1	22	nt
CC(C(=O)N1CCc2ccccc21)N1CCN(Cc2ccc(Cl)cc2)CC1 (stereo not drawn)	-8	17	31	-1	29	0	nt	nt

From PubChem BioAssay
